Assay outcomes deposited in PubChem by several laboratories.
PTEN del growth = growth suppression of PTEN-null HCT116, primary screen, cell-based, CellTiter-Glo; HCT116 PTEN-null viability, 60 h; hits give low values; viability, % at 10 µM; actives 1.2% (n = 140,000);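 active means viability at or below a set limit, 4 SD under the median of all tested compounds, cut at about 3.7% in these data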;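 further: PTEN knockout HCT116 line with beta catenin targeted HCT116 as companion control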
Lung fibro prol = antiproliferative effect on LL 47 fibroblasts – human, LL 47 cells, CellTiter-Glo luminescence, primary screen; LL 47 human lung fibroblast viability, ATP luminescence; hits give low values; viability, % at 10 µM; actives 1.1% (n = 85,000); AID 719, 2007;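 active means viability at or below 50% in the single dose screen; inactive means viability above 50%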;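 further: compound exposure lasted 72 h before the ATP readout; 100% = median luminescence of untreated cell-only wells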
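Material: Human LL 47 lung fibroblast cells | Input: 1,150 cells/well | Buffer or medium: IMEM plus 15% FBS | Compound dosing: 0.1% DMSO in all compound wells | Times: Overnight cell rest, 72 h compound treatment at 37 °C | Signal: CellTiter-Glo luminescence measuring cellular ATP | Measure: % viability versus median cells-only luminescence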
H69AR growth 86K = proliferation blockers of H69AR lung cancer cells, primary screen, cell-based, human, 86K library | H69AR lung tumor viability, ATP luminescence, 72 h; hits give low values | viability, % at 10 µM | actives 6% (n = 85,000) | AID 598, 2007;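 active means viability at or below 40%; inactive means viability above 40%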;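 further: multidrug resistant small cell line overexpressing MRP-1 efflux transporter; 100% = mean luminescence of untreated control wells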
HUVEC prolif 384 = inhibitors of HUVEC proliferation, primary screen, cell-based, 384-well; CellTiter-Glo luminescence, 72 h; hits give low values; viability, % at 10 µM (by protocol); actives 1.1% (n = 86,000); AID 648, 2007;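 active means viability at or below 30%; inactive means viability above 30%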;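 further: 100% = median luminescence of DMSO-only cell control wells on each plate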
PTK2B oligo ant = antagonists of Pyk2 self-association, primary screen, Q293 cells, FERM NanoBiT luminescence, HTS | z-score (the deposit names both 25 µM and 10 µM) | hits give low values | AID 1347419, 2020 | actives 0.83% (n = 99,000);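 active means Z-score of -3 or lower, scaled per plate to the spread of control and sample wells; inactive means z-score above -3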;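 further: negative z-score means lost luminescence so less FERM oligomerization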
HCT116 bCat-KO = primary screen for growth suppressors in beta-catenin knockout HCT116 cells (colon tumor, human); viability, % at 10 µM; HCT116 beta-catenin knockout viability, CellTiter-Glo, 60 h; hits give low values; AID 818, 2007; actives 1.5% (n = 140,000);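 active means viability at or under a set limit, the compound median less 4 SD, cut at about 6% in these data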;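 further: 0% = Hyamine 1622 control at 20 µM and 100% = untreated cell control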
Numbers without * were called inactive. Many of the other results were omitted from the sample, so hits are more common in it than they were.

How did Cc1nn(CC(=O)OC(C)C(=O)Nc2ccccc2[N+](=O)[O-])c(C)c1[N+](=O)[O-] (stereo not given) do in these assays?
PTEN del growth: 95; HCT116 bCat-KO: 89

What do the screens show for `CCOC(=O)c1ccc(N=c2sc(C(=O)OC)cc(=O)n2C2CC2)cc1`?
PTEN del growth: 66; Lung fibro prol: 94; H69AR growth 86K: 34*; HUVEC prolif 384: 49; PTK2B oligo ant: -0.08; HCT116 bCat-KO: 70

Results for O=C(c1ccco1)N1CCN(C(=O)c2cc(-c3ccccn3)nc3ccc(Cl)cc23)CC1 ?
PTEN del growth: 81; Lung fibro prol: 98; H69AR growth 86K: 38*; HUVEC prolif 384: 86; PTK2B oligo ant: 0.39; HCT116 bCat-KO: 75

What do the screens show for `COC(=O)c1sccc1OC(C)C(C)=O` (stereo not given)?
PTEN del growth: 95; PTK2B oligo ant: 0.39; HCT116 bCat-KO: 91

What do the screens show for `CCOc1ccc(C(=O)NCCn2cc(SCC(=O)Nc3cc(C)on3)c3ccccc32)cc1`?
PTEN del growth: 81; Lung fibro prol: 97; H69AR growth 86K: 33*; HUVEC prolif 384: 84; PTK2B oligo ant: -0.68; HCT116 bCat-KO: 81

Results for CCOc1ccc(C(=O)C(CN2CCOCC2)c2ccccc2)cc1 (stereo not given) ?
PTEN del growth: 2.7*; HCT116 bCat-KO: 3.1*

How did Cc1sc2nc(CN3CCOCC3)nc(NCCc3ccccc3)c2c1C do in these assays?
PTEN del growth: 88; Lung fibro prol: 97; H69AR growth 86K: 30*; HUVEC prolif 384: 88; PTK2B oligo ant: -1.7; HCT116 bCat-KO: 79

What do the screens show for `CCc1cc2cc3c(cc2nc1SCC(=O)Nc1cc(C)on1)OCO3`?
PTEN del growth: 30; Lung fibro prol: 75; H69AR growth 86K: 30*; HUVEC prolif 384: 43; PTK2B oligo ant: 0.64; HCT116 bCat-KO: 14

Results for CN(C)S(=O)(=O)c1ccc(S(=O)(=O)N(Cc2ccco2)Cc2ccccc2Cl)cc1 ?
PTEN del growth: 80; Lung fibro prol: 80; H69AR growth 86K: 40*; HUVEC prolif 384: 94; PTK2B oligo ant: -0.75; HCT116 bCat-KO: 76

What do the screens show for `CC(=O)c1c(C)[nH]c(C(=O)N2CCN(c3cc(Cl)ccc3C)CC2)c1C`?
PTEN del growth: 18; Lung fibro prol: 55; H69AR growth 86K: 17*; HUVEC prolif 384: 51; PTK2B oligo ant: -0.98; HCT116 bCat-KO: 20

Results for CCOC(=O)Cn1c(=NC(=O)c2cccs2)sc2cc(C(=O)OC)ccc21 ?
PTEN del growth: 97; HCT116 bCat-KO: 95

Results for CCCCNC(=O)CSc1nc2ccc(N3CCOCC3)cc2c(=O)n1CCc1ccccc1 ?
PTEN del growth: 75; Lung fibro prol: 72; H69AR growth 86K: 8.9*; HUVEC prolif 384: 26*; PTK2B oligo ant: -1.1; HCT116 bCat-KO: 92

What do the screens show for `C=CCn1c(O)c(N=NC(=S)Nc2cccc(C)c2)c2ccccc21`?
PTEN del growth: 14; Lung fibro prol: 52; H69AR growth 86K: 22*; HUVEC prolif 384: 48; HCT116 bCat-KO: 13

How did COc1ccc(NC(=O)COn2nnc3ccc(Cl)cc32)cc1OC do in these assays?
PTEN del growth: 83; Lung fibro prol: 86; H69AR growth 86K: 39*; HUVEC prolif 384: 93; PTK2B oligo ant: 1.4; HCT116 bCat-KO: 88

Results for CCN(CC)c1ccc(NC(=O)c2cccc(F)c2)c(C)c1 ?
PTEN del growth: 22; Lung fibro prol: 52; H69AR growth 86K: 28*; HUVEC prolif 384: 60; PTK2B oligo ant: -0.95; HCT116 bCat-KO: 16

What do the screens show for `OC(CN1c2ccccc2Sc2ccccc21)Cn1nnc2ccccc21` (stereo not given)?
PTEN del growth: 2.5*; Lung fibro prol: 90; H69AR growth 86K: 25*; HUVEC prolif 384: 60; PTK2B oligo ant: -1.3; HCT116 bCat-KO: 7

What do the screens show for `COc1ccc(-c2nnc(SCC(=O)Nc3ccc(Cl)cc3)n2C)cc1`?
PTEN del growth: 98; Lung fibro prol: 98; H69AR growth 86K: 91; HUVEC prolif 384: 95; PTK2B oligo ant: -1.4; HCT116 bCat-KO: 93

How did CC(=O)c1cc2c(cc1NC(=O)c1cc(C)nn1-c1ccccc1)OCO2 do in these assays?
PTEN del growth: 33; Lung fibro prol: 74; H69AR growth 86K: 33*; HUVEC prolif 384: 46; HCT116 bCat-KO: 35

Results for Cn1c(=O)c2c(nc(SCC(=O)N3c4ccccc4CCc4ccccc43)n2C)n(C)c1=O ?
PTEN del growth: 89; PTK2B oligo ant: 0.68; HCT116 bCat-KO: 93
